Source: PMC7111624 (Phytochemistry, 2016)

How the values were obtained:
[1] = test system: GLS; assay: Western blot expression level in U87-MG cells: GLS; format: cell-based, human; conditions: 10 µM, 48 h (Fig. S83)
Summary of the method: (§1)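 U87-MG cells were treated for 48 h with test compound (5 or 10 μM) or left untreated as control. Protein was extracted and analysed by western blot, with β-actin as internal loading control.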

[2] = test system: FASN; assay: Western blot expression level in U87-MG cells: FASN; format: cell-based, human; conditions: 10 µM, 48 h (Fig. S83)
Summary of the method: as §1

[3] = test system: PKM2; assay: Western blot expression level in U87-MG cells: PKM2; format: cell-based, human; conditions: 10 µM, 48 h (Fig. S83)
Summary of the method: as §1

[4] = test system: human erythrocytes; assay: Intracellular K+ uptake in erythrocytes; format: cell-based; conditions: 90 min
Summary of the method: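 Fresh human blood was spun at 660 g for 10 min at 4 °C. Erythrocytes were washed three times in GNS buffer (50 g/L glucose, 9 g/L NaCl) and made into a 50% suspension. Cells were treated with test compound in isotonic KCl for 90 min at 37 °C, with a positive control ionophore, then stopped on ice. They were washed five times in cold GNS, haemolysed in water overnight, and digested in HNO3/HClO4. K+ was measured by atomic absorption against a KCl calibration curve.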

[5] = test system: HK2; assay: Western blot expression level in U87-MG cells: HK2; format: cell-based, human; conditions: 10 µM, 48 h (Fig. S83)
Summary of the method: as §1

[6] = test system: SHG-44; assay: SRB proliferation assay, SHG-44 glioma cells; format: cell-based, human; conditions: HA vs SHG-44
Summary of the method: (§2)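 Each ratio is the IC50 in normal human astrocytes divided by the IC50 in the glioma line. Glioma IC50 came from an SRB proliferation assay after 72 h of treatment across a concentration series. Doxorubicin was the positive control and untreated cells the negative control. Values are means ± S.D.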

[7] = test system: U87-MG; assay: SRB proliferation assay, U87-MG glioma cells; format: cell-based, human; conditions: HA vs U87-MG
Summary of the method: as §2

[8] = test system: U87-MG cells; assay: Cell cycle assay; format: cell-based, human; conditions: 0.8 μM, 12 h
[9] = test system: human astrocytes (HA); assay: Growth inhibition of normal human astrocytes; format: cell-based; conditions: Astrocyte, read-out: IC50, human astrocytes (HA)
[10] = test system: U251; assay: SRB proliferation assay, U251 glioma cells; format: cell-based, human; conditions: HA vs U251
Summary of the method: as §2

[11] = test system: C6; assay: SRB proliferation assay, C6 glioma cells; format: cell-based, rat; conditions: HA vs C6
Summary of the method: as §2

[12] = test system: U251 cells; assay: Cell cycle assay; format: cell-based, human; conditions: U251, 0.8 μM, 12 h

## CC(C)[C@@H]1NC(=O)[C@H](C)OC(=O)[C@@H](C(C)C)NC(=O)[C@@H](C(C)C)OC(=O)[C@H](C(C)C)NC(=O)[C@H](C)OC(=O)[C@@H](C(C)C)NC(=O)[C@@H](C(C)C)OC(=O)[C@H](C(C)C)NC(=O)[C@H](C)OC(=O)[C@@H](C(C)C)NC(=O)[C@@H](C(C)C)OC1=O [Compound 1, valinomycin]
[1]
  expression level of GLS: remarkably reduced expression levels
[2]
  expression level of FANS: remarkably reduced expression levels
[3]
  expression level of PKM2: little effect on the downregulation
[4]; 0.01 μM
  + % increase of intracellular K+ = (Compound−CON)/CON × 100%: 19.06%
  K+ (intracellular, erythrocytes): 3.81 ± 0.01 mg/mL
[4]; 0.05 μM
  + % increase of intracellular K+ = (Compound−CON)/CON × 100%: 83.43%
  K+ (intracellular, erythrocytes): 5.87 ± 0.00 mg/mL
[4]; 0.1 μM
  + % increase of intracellular K+ = (Compound−CON)/CON × 100%: 75.63%
  K+ (intracellular, erythrocytes): 5.62 ± 0.01 mg/mL
[5]
  expression level of HK2: remarkably reduced expression levels

## COc1cccc2c1C(=O)c1c(O)c3c(c(O)c1C2=O)C[C@@](O)(C(=O)CO)C[C@@H]3O[C@H]1C[C@H](N)[C@H](O)[C@H](C)O1 [Doxorubicin (DOX), Doxorubicin]
[6]
  Ratios of IC50HA/IC50GC, SHG-44: 5
[7]
  Ratios of IC50HA/IC50GC, U87-MG: 22
[8]
  G0/G1, percentage of cells: 90.65%
  G2/GM, percentage of cells: 3.83%
  S, percentage of cells: 5.52%
[8]; increase vs control
  Compound(G0/G1)−CON(G0/G1): 49.69%
[9]
  IC50: 8.7 ± 1.2 µM
[10]
  Ratios of IC50HA/IC50GC, U251: 3
[11]
  Ratios of IC50HA/IC50GC, C6: 17
[12]
  G0/G1, percentage of cells: 71.45%
  G2/GM, percentage of cells: 13.04%
  S, percentage of cells: 15.51%
[12]; increase vs control
  Compound(G0/G1)−CON(G0/G1): 26.97%
